Bioassay records: PubChem, several laboratories
STAT3 inh – reduces IL-6 driven STAT3 reporter signal. 190,000 tested, 0.89% active. U3A cells, IL-6 STAT3-luciferase reporter, luminescence; host cell line lacks STAT1. inhibition, % at 5.5 µM. AID 862;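 active means inhibition above the mean inhibition across all screened compounds plus 3 SD, cut at about 44% in these data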;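 further: 0% = DMSO only wells and 100% = 100 µM nifuroxazide control wells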
STAT1 act – activators of IFN-gamma induced STAT1 signaling. activation (% of control), % at 5.5 µM. 200,000 tested, 2.6% active. NIH 3T3 STAT1-luciferase reporter, luminescence; 100% = IFN-gamma alone, no compound;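 active means activation above the screen-wide mean activation plus 3 SD, cut at about 130% in these data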;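 further: raw ratio to IFN-gamma control signal so 100% means no change and 0% no light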
STAT1 inh – STAT1 signaling inhibition; inhibition, % at 5.5 µM; NIH 3T3 STAT1-luciferase reporter, IFN-gamma, luminescence; AID 920; 200,000 tested, 0.35% active;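 active means inhibition above a set limit, the mean inhibition across all tested compounds plus 3 SD, cut at about 34% in these data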;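 further: 0% = IFN-gamma with DMSO and 100% = IFN-gamma with 300 µM nifuroxazide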
APP 5'UTR act – APP 5'UTR luciferase reporter activation. 190,000 tested, 1% active. AID 1276. SH-SY5Y APP 5'UTR luciferase reporter, luminescence; zero percent = DMSO vehicle wells. activation, % at 2 µM;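 active means activation above a set limit, based on mean plus 3 SD of controls, cut at about 140% in these data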
STAT3 activator – activators of IL-6 induced STAT3 signaling; 190,000 tested, 0.91% active; U3A cells, IL-6 STAT3-luciferase reporter, luminescence; 100% = signal with IL-6 EC80 alone; activation (% of control), % at 5.6 µM;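 active means activation above the screen-wide mean of compound activation plus 3 SD, cut at about 130% in these data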;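 further: 0% = background luminescence of wells with medium and substrate only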
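Test system: STAT3-luciferase reporter U3A cells; Detection: reporter luminescence signal; Times: 1 h compound pre-exposure, 6 h IL-6 stimulation, 37 °C; Benchmarks: IL-6-only high control; Also added: IL-6 stimulus at 33 ng/mL final.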
NF-kB expr up – NF-kB expression increase, human neuronal cells | NF-kB reporter expression; stronger effect = higher value | fold change at 12.5 µM | 190,000 tested, 1.6% active; in the data active means fold change above about 3.3
An asterisk follows results filed as active; x = no result given. Rows were chosen to be rich in hits. Some 4.9% of all compounds tested hit in one or more screens of this group.

SMILES	STAT3 inh	STAT1 act	STAT1 inh	APP 5'UTR act	STAT3 activator	NF-kB expr up
CC1(C)C(=O)N(OCc2ccccc2)C(C)(C)C(=O)N1OCc1ccccc1	2	98	2	-10	105	0.83
Clc1ccc(-c2nnc(-c3ccco3)o2)cc1	19	144*	-48	91	86	2.3
Cc1ccc(CN=c2c([N+](=O)[O-])nn(-c3ccc(Cl)cc3)n2O)cc1	15	140*	-46	11	91	1.2
COC(=O)c1ccc(C(=O)N(CCN(C)C)c2nc3c(Cl)cccc3s2)cc1	1	105	-7	0	100	0.92
COc1ccc(-n2c(-c3ccc(Br)cc3)c[n+]3c2CCc2ccccc2-3)cc1	72*	78	25	2	39	0.8
CCOc1ncccc1C(=O)OCc1cccc([N+](=O)[O-])c1	7	109	-12	13	96	1
N/C(=N\OC(=O)Cc1ccccc1)c1ccc(Br)cc1	10	106	-7	-2	94	1.8
O=C(O)c1cccc(NC(=S)N/N=C/c2ccccc2OCc2cccc(Br)c2)c1	12	103	-2	12	91	1.2
CCOCC(=O)Nc1cc(C(=O)NCCc2ccccc2)ccc1Cl	3	130*	-35	65	100	1.7
Cc1ccc(C(=O)Nc2ccc3c(c2)CCC3)cc1	88*	40	64*	154*	24	6.4*
CCn1cc(-c2cc(C(=O)O)c3ccccc3n2)c(C)n1	6	97	3	-23	96	1.3
O=C(NC1CCCCC1)c1cc2nc3c(c(C(F)(F)F)n2n1)CCCC3	14	130*	-40	50	91	2.4
CN=c1scc(-c2cccs2)n1/N=C/c1ccccc1O	107*	58	47*	-53	9	0.17
O=C(Nc1cccc(Br)c1)c1ccc(OC2CSC2)cc1	8	128	-31	149*	96	3
O=C(NC(=S)N1CCCc2ccccc21)c1ccc(Cl)cc1	-50	111	-13	48	142*	1
CC(=O)c1ccc(NC(=O)C(=O)c2cn(CC(=O)N3CCCCC3)c3ccccc23)cc1	4	99	1	-10	101	1.1
CC(C)(C)c1ccc(-c2nc(-c3ccncc3)no2)cc1	41	130*	-33	216*	69	2.1
Cc1ccc(OC(=O)C2c3ccccc3Oc3ccccc32)cc1C	-3	108	-8	21	101	4.6*
COc1cccc2cc(C(=O)c3ccc([N+](=O)[O-])cc3)oc12	16	135*	-41	50	90	2
CC(=O)Nc1ccc(/C=N/NC(=O)CNC(=O)c2ccccc2)cc1	8	112	-14	3	97	1.1
COc1cccc(NC(=O)c2ccc(NC(=O)C(C)(C)C)cc2)c1	-6	136*	-41	94	109	2.1
COc1ccccc1NC(=O)c1oc2ccccc2c1NC(=O)c1cc(OC)c(OC)c(OC)c1	11	102	-2	5	94	x
O=C(CCc1nc2ccccc2s1)Nc1ccccc1	8	96	5	-1	89	0.97
CN1CCN(CC(=O)N2c3ccccc3C(C)(c3ccccc3)CC2(C)C)CC1 (configuration not stated)	11	93	7	11	93	6*
Cc1oc(-c2ccccc2)cc1C(=O)Nc1ccc2ccccc2c1	5	100	0	6	99	1.4
SMILES	STAT3 inh	STAT1 act	STAT1 inh	APP 5'UTR act	STAT3 activator	NF-kB expr up
Cn1c(-c2ccc(N)cc2)nc2ccccc21	9	109	-9	47	97	2
CC(C)Oc1ccc(NC(=O)Oc2ccccc2)cc1	-8	130*	-33	1	111	1.1
CCOC(=O)c1c(NC(=O)c2c(-c3ccccc3)noc2C)sc(C)c1-c1ccccc1	-23	136*	-40	-40	128	0.71
CCOC(=O)Cc1sc(N)nc1C	13	100	0	-7	89	1.1
CCn1c(CN2CCN(Cc3ccc(C)cc3)C(CCO)C2)nc2ccccc21 (configuration not stated)	15	97	2	2	96	1.1
CC(=O)Nc1ccc2nc(NC(=O)COc3ccccc3)sc2c1	11	115	-19	30	97	1
O/N=C1\CC/C(=N\O)c2nn(-c3ccccc3Cl)nc21	7	103	-3	5	97	1.1
O=c1c2c3c(sc2nc2n1CCCCC2)CCCC3	-12	143*	-45	70	116	4.1*
CCOC(=O)c1sc(NC(=O)Cc2ccc(C)cc2)nc1C	15	96	3	1	93	1
O=C(OCc1nc2ccccc2s1)c1cccs1	-57	137*	-40	-7	151*	1.2
O=[N+]([O-])c1ccccc1N(CC1CO1)S(=O)(=O)c1ccccc1 (configuration not stated)	-1	99	0	12	103	1.2
CCN(CC)c1ccc2cc(-c3nc4ccccc4n3C)c(=O)oc2c1	-44	136*	-40	-87	145*	4.1*
COc1cc2c(=O)n(CCCC(=O)NCC3CCCO3)c(=O)n(CC(=O)c3ccc(F)cc3)c2cc1OC (configuration not stated)	-1	94	7	27	102	1.2
CSc1c(CC(=O)Nc2ccc(F)cc2)n(Cc2ccccc2)c2ccccc12	10	103	-3	2	96	0.84
O=C(Nc1nc2ccccc2[nH]1)c1cccs1	25	123	-22	166*	82	3.8*
Cc1nc(NC(=O)CC(C)C)sc1-c1csc(Nc2ccc(Cl)cc2Cl)n1	0	108	-9	2	105	0.98
O=C(NCCSc1ccccc1)c1cncc(Br)c1	-9	110	-11	37	111	2.3
O=C(OCc1cncs1)c1cccs1	7	105	-7	-12	97	1.6
Clc1ccsc1-c1csc(-c2cccnc2)n1	-27	129*	-31	27	131	2.4
COc1ccc(/C(N)=N/OC(=O)c2cccc([N+](=O)[O-])c2C)cc1	-31	110	-12	24	134*	1.3
CCN1C(=O)C(=O)N(CC(=O)Nc2ccccc2Oc2ccccc2)C1=O	3	100	0	-8	105	0.89
CCOc1ccc(OCCn2nnc3ccccc3c2=O)cc1	11	125	-29	44	93	4.6*
C=CCNC(=O)COc1ccc(N(C)S(=O)(=O)c2ccc(NC(C)=O)cc2)cc1	0	107	-7	-4	100	0.91
Cn1c(SCC(=O)N=Nc2c(O)[nH]c3ccccc23)nc2ccccc21	-26	104	-4	14	123	1
CCCN1C=CC(=C2C(=O)c3ccccc3C2=O)C=C1	113*	15	92*	-81	9	0.27
